Assays:
Format in all cases: functional
Escherichia coli [1] = test: Induction of qnrB4 gene expression in recA-positive lexA deficient Escherichia coli AB1157 expressing deffective lexA gene at 0.2 ug/ml after 30 mins by quantitative PCR method relative to control
How it was run: (§1)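 Plasmid-bearing strains grown in triplicate in LB broth at 37°C to exponential phase. At OD600 0.08 to 0.1, mitomycin C 0.2 μg/ml was added, with one culture left untreated as control. RNA was stabilised, extracted and DNase-treated, then reverse-transcribed with gene-specific reverse primers for real-time qPCR. Levels were calculated by 2−ΔΔCT relative to the unsupplemented control. Experiments repeated at least twice.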

Escherichia coli [2] = test: Induction of qnrB4 gene expression in lexA- and recA- positive Escherichia coli AB1157 at 0.2 ug/ml after 30 mins by quantitative PCR method relative to control; how it was run: as §1
Escherichia coli [3] = test: Induction of qnrB4 gene expression in recA-positive Escherichia coli DM49 expressing protease-resistant lexA at 0.2 ug/ml after 30 mins by quantitative PCR method relative to control; how it was run: as §1
Escherichia coli [4] = test: Induction of qnrA1 gene expression in lexA- and recA- positive Escherichia coli J53 at 0.2 ug/ml after 30 mins by quantitative PCR method relative to control; how it was run: as §1
Escherichia coli [5] = test: Induction of qnrB1 gene expression in lexA- and recA- positive Escherichia coli J53 at 0.2 ug/ml after 15 mins by quantitative PCR method relative to control; how it was run: as §1
Escherichia coli [6] = test: Induction of qnrB4 gene expression in lexA- and recA- positive Escherichia coli J53 at 0.2 ug/ml after 15 mins by quantitative PCR method relative to control; how it was run: as §1
Escherichia coli [7] = test: Induction of qnrB1 gene expression in lexA- and recA- positive Escherichia coli J53 at 0.2 ug/ml after 30 mins by quantitative PCR method relative to control; how it was run: as §1
Escherichia coli [8] = test: Induction of qnrB4 gene expression in lexA- and recA- positive Escherichia coli J53 at 0.2 ug/ml after 30 mins by quantitative PCR method relative to control; how it was run: as §1

## CO[C@@]12[C@H](COC(N)=O)C3=C(C(=O)C(C)=C(N)C3=O)N1C[C@@H]1N[C@@H]12 [MITOMYCIN]
Escherichia coli [1]
  fold change (FC): 1
Escherichia coli [2]
  fold change (FC): 2
Escherichia coli [3]
  fold change (FC): 1
Escherichia coli [4]
  fold change (FC): 0.9
Escherichia coli [5]
  fold change (FC): 2.6
Escherichia coli [6]
  fold change (FC): 8.2
Escherichia coli [7]
  fold change (FC): 2.8
Escherichia coli [8]
  fold change (FC): 7.9

From ChEMBL document CHEMBL1629618, “SOS regulation of qnrB expression” (2009)
